# ChEMBL document CHEMBL4196081, “Synthesis and antimycobacterial activity of 1-(β-d-Ribofuranosyl)-4-coumarinyloxymethyl- / -coumarinyl-1,2,3-triazole” (Eur J Med Chem, 2018)
# The source made the active and inactive calls. The rule behind the calls is not given here.
# Tests used:
# [1] = Cytotoxicity against human THP1 cells assessed as cell viability at 75 ug/ml after 24 hrs by MTT assay relative to control; format: cell-based; conditions: THP-1 cells, read-out: Activity
# Procedure, shortened: (§1)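 THP-1 cells (human monocytic line) seeded at 10^4 per well and adhered with phorbol myristate acetate (20 ng/mL). Then given fresh RPMI with 10% foetal calf serum and 2 mM L-glutamine, plus compound by serial double dilution (4.68–150 µg/mL), with DMSO and no-DMSO controls. Incubated 24 or 48 h at 37 °C, 5% CO2. MTT added for 4 h, formazan dissolved in DMSO, A540 read, percentage survival calculated.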
# [2] = test system: Mycobacterium tuberculosis; assay: Antimycobacterial activity against MDR Mycobacterium tuberculosis isolate 591 after 15 days by MABA; format: functional; conditions: isolate 591, 360 h
# Procedure, shortened: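 MABA in 7H9 medium on MDR clinical isolate 591: filtered single-cell suspension, 1 × 10^6 cells per well with drug dilutions, aerobic 37 °C; 0.02 % resazurin added on day 15, overnight 37 °C. MIC = lowest concentration preventing blue-to-pink change. Triplicate; medium+inoculum and medium-only controls.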
# [3] = Cytotoxicity against human THP1 cells assessed as cell viability at 18.72 ug/ml after 48 hrs by MTT assay relative to control; format: cell-based; conditions: THP-1 cells, read-out: Activity; procedure, shortened: as §1
# [4] = Cytotoxicity against human THP1 cells assessed as cell viability at 18.72 ug/ml after 24 hrs by MTT assay relative to control; format: cell-based; conditions: THP-1 cells, read-out: Activity; procedure, shortened: as §1
# [5] = Cytotoxicity against human THP1 cells assessed as cell viability at 37.48 ug/ml after 48 hrs by MTT assay relative to control; format: cell-based; conditions: THP-1 cells, read-out: Activity; procedure, shortened: as §1
# [6] = Cytotoxicity against human THP1 cells assessed as cell viability at 75 ug/ml after 48 hrs by MTT assay relative to control; format: cell-based; conditions: THP-1 cells, read-out: Activity; procedure, shortened: as §1
# [7] = test system: Mycobacterium tuberculosis; assay: Bactericidal activity against Mycobacterium tuberculosis H37Rv after 4 weeks by MABA; format: functional; conditions: 672 h
# [8] = Cytotoxicity against human THP1 cells assessed as cell viability at 9.36 ug/ml after 24 hrs by MTT assay relative to control; format: cell-based; conditions: THP-1 cells, read-out: Activity; procedure, shortened: as §1
# [9] = Cytotoxicity against human THP1 cells assessed as cell viability at 9.36 ug/ml after 48 hrs by MTT assay relative to control; format: cell-based; conditions: THP-1 cells, read-out: Activity; procedure, shortened: as §1
# [10] = Cytotoxicity against human THP1 cells assessed as cell viability at 4.68 ug/ml after 48 hrs by MTT assay relative to control; format: cell-based; conditions: THP-1 cells, read-out: Activity; procedure, shortened: as §1
# [11] = test system: Mycobacterium tuberculosis; assay: Ratio of MBC to MIC for Mycobacterium tuberculosis H37Rv; format: functional
# [12] = test system: Mycobacterium tuberculosis; assay: Antimycobacterial activity against Mycobacterium tuberculosis H37Rv assessed as induction of cell wall disintegration at 0.05 uM after 30 mins by TEM analysis; format: functional, organism-based
# [13] = Cytotoxicity against human THP1 cells assessed as cell viability at 4.68 ug/ml after 24 hrs by MTT assay relative to control; format: cell-based; conditions: THP-1 cells, read-out: Activity; procedure, shortened: as §1
# [14] = Selectivity index, ratio of IC50 for cytotoxicity against human THP1 cells to MIC for Mycobacterium tuberculosis H37Rv; format: toxicity, cell-based; conditions: THP-1 cells, read-out: Selectivity Index
# Procedure, shortened: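 THP-1 cells, 10^4/well, adhered with PMA 20 ng/mL, in RPMI with 10 % FCS and 2 mM L-glutamine; exposed to 4.68–150 µg/mL for 24 and 48 h at 37 °C, 5 % CO2; MTT 4 h, formazan in DMSO, A540. Index = THP-1 IC50 divided by H37Rv MABA MIC.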
# [15] = test system: Mycobacterium tuberculosis; assay: Antimycobacterial activity against Mycobacterium tuberculosis H37Rv after 10 days by MABA; format: functional; conditions: 240 h
# Procedure, shortened: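 MABA in 7H9 medium: log-phase culture passed through 8 µm filter, density set by OD600 and McFarland standards, 1 × 10^6 cells per well with drug dilutions; aerobic incubation 37 °C 10 days, then 0.02 % resazurin, overnight 37 °C. MIC = lowest concentration preventing blue-to-pink change. Triplicate; medium+inoculum and medium-only controls.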
# [16] = Cytotoxicity against human THP1 cells assessed as cell viability at 37.48 ug/ml after 24 hrs by MTT assay relative to control; format: cell-based; conditions: THP-1 cells, read-out: Activity; procedure, shortened: as §1
# [17] = Cytotoxicity against human THP1 cells assessed as cell viability at 150 ug/ml after 48 hrs by MTT assay relative to control; format: cell-based; conditions: THP-1 cells, read-out: Activity; procedure, shortened: as §1
# [18] = Cytotoxicity against human THP1 cells assessed as cell viability at 150 ug/ml after 24 hrs by MTT assay relative to control; format: cell-based; conditions: THP-1 cells, read-out: Activity; procedure, shortened: as §1
# THP-1 = assay: Cytotoxicity against human THP1 cells assessed as growth inhibition after 24 to 48 hrs by MTT assay; format: cell-based; procedure, shortened: as §1
# [19] = test system: Mycobacterium tuberculosis; assay: Antimycobacterial activity against Mycobacterium tuberculosis H37Rv assessed as induction of cell wall disintegration at 4.15 uM after 30 mins by TEM analysis; format: functional, organism-based
# [20] = test system: Mycobacterium tuberculosis; assay: Bactericidal activity against MDR Mycobacterium tuberculosis isolate 591 after 4 weeks by MABA; format: functional; conditions: isolate 591, 672 h
# [21] = molecular target: DNA gyrase subunit B (Escherichia coli) (UniProt P0AES6); assay: Inhibition of Escherichia coli DNA gyrase-B at 0.66 to 100 uM using relaxed pUC19 DNA as substrate after 1 hr by bromophenol blue dye based agarose gel electrophoresis method
# Procedure, shortened: (§2)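 E. coli DNA gyrase, 1 unit, with 0.3 µg relaxed pUC19 plasmid in 1X gyrase assay buffer. Compound added as 0.2 µL from 100 µM stock; ciprofloxacin positive control, DMSO solvent control. Incubated 37 °C for 1 h, stopped with 50% glycerol/0.25% bromophenol blue. Run on 1% agarose in 0.5X TBE pH 8.3, 16 h at 30 mA, ethidium bromide stained, UV visualised for supercoiling.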
# [22] = molecular target: T1, Enoyl-[acyl-carrier-protein] reductase [NADH] (Mycobacterium tuberculosis) (UniProt P9WGR1); assay: Inhibition of Mycobacterium tuberculosis H37Rv InhA expressed in Escherichia coli at 5 to 100 uM preincubated for 30 mins followed by crotonoyl-CoA substrate and NADH addition measured over 15 mins by spectrophotometric method
# T1 sequence (whole entry): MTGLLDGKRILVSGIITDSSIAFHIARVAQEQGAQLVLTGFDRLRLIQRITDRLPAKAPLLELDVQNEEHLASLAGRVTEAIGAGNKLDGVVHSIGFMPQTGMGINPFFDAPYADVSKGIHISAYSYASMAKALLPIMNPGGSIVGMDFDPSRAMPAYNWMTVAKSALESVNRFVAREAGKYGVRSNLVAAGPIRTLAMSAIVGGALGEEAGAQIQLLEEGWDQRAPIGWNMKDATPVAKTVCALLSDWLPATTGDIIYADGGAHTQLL
# Procedure, shortened: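 Purified recombinant InhA (Rv1484, cloned in E. coli), 2 µg, preincubated 30 min with compound at 5 µM final (DMSO ≤1 % v/v) in 100 mM sodium phosphate pH 7.5; started with 100 µM NADH and 100 µM crotonoyl-CoA; A340 followed 15 min at room temperature. Triplicate.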
# DNA gyrase subunit B = DNA gyrase subunit B (Escherichia coli, UniProt P0AES6); assay: Inhibition of Escherichia coli DNA gyrase-B using relaxed pUC19 DNA as substrate after 1 hr by bromophenol blue dye based agarose gel electrophoresis method; procedure, shortened: as §2
# [23] = test system: Mycobacterium tuberculosis; assay: Ratio of MBC to MIC for MDR Mycobacterium tuberculosis isolate 591; format: functional
# [24] = test system: Mycobacterium tuberculosis; assay: Antimycobacterial activity against Mycobacterium tuberculosis H37Rv assessed as cells with vacuole formation at 4.15 uM after 30 mins by TEM analysis; format: functional, organism-based
# [25] = test system: Mycobacterium tuberculosis; assay: Antimycobacterial activity against Mycobacterium tuberculosis H37Rv assessed as induction of cell wall disintegration at 1.38 uM after 30 mins by TEM analysis; format: functional, organism-based
# [26] = test system: Mycobacterium tuberculosis; assay: Potency index, ratio of isoniazid MIC to compound MIC for antimycobacterial activity against MDR Mycobacterium tuberculosis isolate 591; format: functional
# [27] = test system: Mycobacterium tuberculosis; assay: Potency index, ratio of ethambutol MIC to compound MIC for antimycobacterial activity against MDR Mycobacterium tuberculosis isolate 591; format: functional
# [28] = test system: Mycobacterium tuberculosis; assay: Potency index, ratio of streptomycin MIC to compound MIC for antimycobacterial activity against MDR Mycobacterium tuberculosis isolate 591; format: functional
# [29] = test system: Mycobacterium tuberculosis; assay: Antimycobacterial activity against Mycobacterium tuberculosis H37Rv assessed as cells with vacuole formation at 1.38 uM after 30 mins by TEM analysis; format: functional, organism-based
# [30] = test system: Mycobacterium tuberculosis; assay: Potency index, ratio of rifampicin MIC to compound MIC for antimycobacterial activity against MDR Mycobacterium tuberculosis isolate 591; format: functional
Structure (SMILES),"viability at 24 h, 75 ug/ml [1] [%]",MIC [2] [µM],"viability at 48 h, 18.72 ug/ml [3] [%]","viability at 24 h, 18.72 ug/ml [4] [%]","viability at 48 h, 37.48 ug/ml [5] [%]","viability at 48 h, 75 ug/ml [6] [%]",MBC [7] [µM],"viability at 24 h, 9.36 ug/ml [8] [%]","viability at 48 h, 9.36 ug/ml [9] [%]","viability at 48 h, 4.68 ug/ml [10] [%]",Ratio [11],"viability at 24 h, 4.68 ug/ml [13] [%]",selectivity ratio [14],MIC [15] [µM],"viability at 24 h, 37.48 ug/ml [16] [%]","viability at 48 h, 150 ug/ml [17] [%]","viability at 24 h, 150 ug/ml [18] [%]",IC50 (THP-1) [µM],MBC [20] [µM],inhibition [21],further results
NNC(=O)c1ccncc1 [ISONIAZID],50,2190,67,83,57,41,0.3,85,74,84,1.6,90,2740,0.2,68,40,48,547,–,–,Activity [12]: Active
Cc1cc(=O)oc2cc(-c3cn([C@@H]4O[C@H](CO)[C@@H](O)[C@H]4O)nn3)ccc12,96,22.2,87,99,77,64,16.7,100,90,96,1,100,25,16.6,99,60,84,> 417,22.2,Active,Activity [19]: Active; inhibition [22]: Active; IC50 (DNA gyrase subunit B): 3.2 µM; Ratio [23]: 1; Activity [24]: Active
Cc1cc(=O)oc2cc(OCc3cn([C@@H]4O[C@H](CO)[C@@H](O)[C@H]4O)nn3)ccc12,97,10.3,84,100,74,68,6.4,100,94,95,1.25,100,75.4,5.1,100,60,84,> 385,11.5,Active,Activity [25]: Active; Ratio [26]: 7 - 420; Ratio [27]: 7 - 420; inhibition [22]: Active; Ratio [28]: 7 - 420; Activity [29]: Active; IC50 (DNA gyrase subunit B): 0.8 µM; Ratio [23]: 1.13; Ratio [30]: 7 - 420
